Measurements reported in ChEMBL document CHEMBL4028857, “Anchimerically Activated ProTides as Inhibitors of Cap-Dependent Translation and Inducers of Chemosensitization in Mantle Cell Lymphoma” (J Med Chem, 2017).
pIC50: −log10 of the molar value. The source made the active and inactive calls. The calls are words filed in the database; no cut-off is given here.

Experiments:
Z-138 [1] = assay: Prodrug activation in human Z138 cells assessed as 9-((2R,3R,4S,5R)-5-(((((2-(1H-Indol-3-yl)ethyl)amino)-(hydroxy)phosphoryl)oxy)methyl)-3,4-dihydroxytetrahydrofuran-2-yl)-2-amino-7-(2-(4-chlorophenoxy)ethyl)-6-oxo-6,9-dihydro-1H-purin-7-ium formation per 5 million cells at 150 uM after 12 hrs by LC-MS/MS analysis; assay type: cell-based; conditions: z-138, 12 h
How it was run: (§1)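 Mantle cell lymphoma cells (five million) grown in RPMI with 10% FBS, penicillin/streptomycin and L-glutamine at 37 °C, 5% CO2, then exposed to 150 µM compound for 12 h at 37 °C. Washed with ice-cold PBS, pellet extracted in MeOH/NH4OAc (60:40) with 80 fmol internal standards, three liquid-N2 freeze–thaw cycles, filtered, dried, redissolved in 20 mM HEPES pH 7.2. Analysed by LC-MS/MS against a standard curve.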

[2] = biological target: Eukaryotic translation initiation factor 4E (Homo sapiens) (UniProt P06730); assay: Inhibition of eIF4E in human Mino cells assessed as down regulation of c-Myc protein expression at 100 uM after 48 hrs by Western blot analysis; assay type: cell-based
How it was run: (§2)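 MCL lines treated 48 h with compound; protein quantified and Western blotted with eIF4E, eIF4G, actin, c-Myc and Bcl-2 antibodies.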

[3] = Cytotoxicity against human Mino cells assessed as reduction in cell survival at 100 uM after 48 hrs in presence of ibrutinib by Annexin V/propidium iodide based flow cytometric analysis
How it was run: (§3)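 MCL lines treated 48 h with compound re-added daily (alone or with co-drug; ibrutinib 25 µM), then survival assessed by Annexin V/PI flow cytometry.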

[4] = biological target: Eukaryotic translation initiation factor 4E-binding protein 1 (Homo sapiens) (UniProt Q13541); assay: Inhibition of 4EBP1 phosphorylation at Thr 37/46 residues in human Mino cells at 100 uM after 48 hrs by Western blot analysis; assay type: cell-based; how it was run: as §2
[5] = biological target: Eukaryotic translation initiation factor 4E (Homo sapiens) (UniProt P06730); assay: Inhibition of eIF4E in human Z138 cells assessed as disruption of interaction between protein and mRNA 5'-cap at 10 to 100 uM by m7GTP pull-down assay; assay type: cell-based
How it was run: (§4)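 Eight to ten million treated MCL cells washed in cold PBS, lysed in cap binding buffer, and eIF4E binding captured on m7GTP-Sepharose beads (pull-down).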

Z-138 [6] = assay: Antiproliferative activity against human Z138 cells at 200 uM preincubated for 48 hrs followed by thymidine addition measure after 16 hrs by Thymidine incorporation assay; assay type: functional
How it was run: (§5)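 MCL lines treated 48 h with compound re-added daily, alone or with co-drug (ibrutinib 25 µM where used), then thymidine added for a further 16 h; proliferation read as thymidine incorporation.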

[7] = AUC (0 to 8 hrs) in Sprague-Dawley rat plasma at 2.5 mg/kg, iv by LC-MS/MS analysis; assay type: ADME, organism-based; parameters: time < 8 hr, dose 2.5 mg/kg, route intravenous
How it was run: (§6)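 Female Sprague-Dawley rats (250-274 g, n=3, catheterized femoral/jugular veins) dosed once p.o. by gavage (25 mg/kg) then, after a 3-day washout, i.v. (2.5 mg/kg). Formulation: 10 mg/mL in 0.5% aqueous CMC with 5% DMSO. Serial blood draws to 480 min into K2EDTA; plasma protein-precipitated with acetonitrile plus internal standards; LC-MS/MS (positive MRM); non-compartmental PK; %F from dose-normalized AUC per rat.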

[8] = biological target: T1, Adenosine 5'-monophosphoramidase HINT1 (Homo sapiens, UniProt P49773); assay: Prodrug activation in human Z138 cells assessed as Hint1 mediated 2-amino-7-(2-(4-chlorophenoxy)ethyl)-9-((2R,3R,4S,5R)-3,4-dihydroxy-5-(phosphonooxymethyl)tetrahydrofuran-2-yl)-6-oxo-6,9-dihydro-1H-purin-7-ium formation per 5 million cells at 150 uM after 12 hrs by LC-MS/MS analysis; assay type: cell-based; how it was run: as §1
[9] = biological target: Eukaryotic translation initiation factor 4E (Homo sapiens) (UniProt P06730); assay: Inhibition of eIF4E in human GRANTA-519 cells assessed as increase in p27 protein expression after 48 hrs by Western blot method; assay type: cell-based; how it was run: as §2
[10] = biological target: Eukaryotic translation initiation factor 4E (Homo sapiens) (UniProt P06730); assay: Inhibition of eIF4E in human Mino cells assessed as increase in p27 protein expression after 48 hrs by Western blot method; assay type: cell-based; how it was run: as §2
[11] = biological target: Eukaryotic translation initiation factor 4E-binding protein 1 (Homo sapiens) (UniProt Q13541); assay: Inhibition of 4EBP1 phosphorylation at Ser 65 residues in human Mino cells at 100 uM after 48 hrs in presence of ibrutinib by Western blot analysis; assay type: cell-based; how it was run: as §2
Plasma = assay: Prodrug activation in Sprague-Dawley rat assessed as Hint1 mediated 2-amino-7-(2-(4-chlorophenoxy)ethyl)-9-((2R,3R,4S,5R)-3,4-dihydroxy-5-(phosphonooxymethyl)tetrahydrofuran-2-yl)-6-oxo-6,9-dihydro-1H-purin-7-ium formation in plasma at 2.5 mg/kg, iv or 25 mg/kg, po by LC-MS/MS analysis; assay type: organism-based; conditions: in vivo; how it was run: as §6
[12] = biological target: Eukaryotic translation initiation factor 4E-binding protein 1 (Homo sapiens) (UniProt Q13541); assay: Inhibition of 4EBP1 phosphorylation at Ser 65 residues in human Mino cells at 100 uM after 48 hrs by Western blot analysis; assay type: cell-based; how it was run: as §2
[13] = biological target: Eukaryotic translation initiation factor 4E (Homo sapiens) (UniProt P06730); assay: Inhibition of eIF4E in human Mino cells assessed as potentiation of doxorobucin induced antiproliferation at 100 uM preincubated for 48 hrs followed by thymidine addition measure after 16 hrs by Thymidine incorporation assay; assay type: cell-based; how it was run: as §5
[14] = AUC (0 to 8 hrs) in Sprague-Dawley rat plasma at 25 mg/kg, po by LC-MS/MS analysis; assay type: ADME, organism-based; parameters: time < 8 hr, dose 25 mg/kg, route oral; how it was run: as §6
[15] = biological target: T1, Adenosine 5'-monophosphoramidase HINT1; assay: Prodrug activation in human Z138 cells assessed as hint1-mediated 2-amino-7-(2-(4-chlorophenoxy)ethyl)-9-((2R,3R,4S,5R)-3,4-dihydroxy-5-(phosphonooxymethyl)tetrahydrofuran-2-yl)-6-oxo-6,9-dihydro-1H-purin-7-ium formation per 5 million cells at 150 uM after 12 hrs by LC-MS/MS analysis relative to 9-((2R,3R,4S,5R)-5-(((((2-(1H-Indol-3-yl)ethyl)amino)-(hydroxy)phosphoryl)oxy)methyl)-3,4-dihydroxytetrahydrofuran-2-yl)-2-amino-7-(2-(4-chlorophenoxy)ethyl)-6-oxo-6,9-dihydro-1H-purin-7-ium; assay type: cell-based; how it was run: as §1
[16] = Half life in Sprague-Dawley rat at 2.5 mg/kg, iv by LC-MS/MS analysis; assay type: ADME, organism-based; conditions: in vivo; how it was run: as §6
[17] = Cmax in Sprague-Dawley rat at 25 mg/kg, po measured at 30 mins post dose by LC-MS/MS analysis; assay type: ADME, organism-based; parameters: dose 25 mg/kg, route oral; conditions: in vivo; how it was run: as §6
[18] = biological target: Eukaryotic translation initiation factor 4E (Homo sapiens) (UniProt P06730); assay: Inhibition of eIF4E in human GRANTA-519 cells assessed as disruption of interaction between protein and mRNA 5'-cap at 10 to 100 uM by m7GTP pull-down assay; assay type: cell-based; how it was run: as §4
[19] = biological target: Eukaryotic translation initiation factor 4E (Homo sapiens) (UniProt P06730); assay: Inhibition of eIF4E in human Mino cells assessed as down regulation of c-Myc protein expression at 100 uM after 48 hrs in presence of ibrutinib by Western blot analysis; assay type: cell-based; how it was run: as §2
Rattus norvegicus = assay: Clearance in Sprague-Dawley rat at 2.5 mg/kg, iv by LC-MS/MS analysis; assay type: ADME, organism-based; conditions: in vivo; how it was run: as §6
[20] = biological target: Eukaryotic translation initiation factor 4E (Homo sapiens) (UniProt P06730); assay: Inhibition of eIF4E in human Mino cells assessed as potentiation of dexamethasone induced antiproliferation at 100 uM preincubated for 48 hrs followed by thymidine addition measure after 16 hrs by Thymidine incorporation assay; assay type: cell-based; how it was run: as §5
[21] = Oral bioavailability in Sprague-Dawley rat at 25 mg/kg by LC-MS/MS analysis; assay type: ADME, organism-based; conditions: in vivo; how it was run: as §6
Mino = assay: Antiproliferative activity against human Mino cells at 100 uM preincubated for 48 hrs followed by thymidine addition measure after 16 hrs by Thymidine incorporation assay; assay type: functional, cell-based; how it was run: as §5
Granta-519 = assay: Antiproliferative activity against human GRANTA-519 cells after 48 hrs by Annexin V/propidium iodide based flow cytometric analysis; assay type: functional, cell-based; conditions: Granta-519, 48 h; how it was run: as §3

Chain of Eukaryotic translation initiation factor 4E-binding protein 1 (Homo sapiens) (Q13541 whole entry): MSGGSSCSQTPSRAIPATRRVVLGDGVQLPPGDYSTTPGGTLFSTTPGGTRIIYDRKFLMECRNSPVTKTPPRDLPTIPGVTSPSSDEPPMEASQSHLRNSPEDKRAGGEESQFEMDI
Chain of Eukaryotic translation initiation factor 4E (Homo sapiens) (P06730 whole entry): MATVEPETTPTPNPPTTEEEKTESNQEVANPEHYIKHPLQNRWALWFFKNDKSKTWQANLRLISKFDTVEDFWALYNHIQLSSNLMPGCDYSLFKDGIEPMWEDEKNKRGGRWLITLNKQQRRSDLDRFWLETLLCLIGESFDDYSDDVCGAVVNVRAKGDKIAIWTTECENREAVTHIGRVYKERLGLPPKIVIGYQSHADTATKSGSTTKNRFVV
T1 sequence (P49773 whole entry): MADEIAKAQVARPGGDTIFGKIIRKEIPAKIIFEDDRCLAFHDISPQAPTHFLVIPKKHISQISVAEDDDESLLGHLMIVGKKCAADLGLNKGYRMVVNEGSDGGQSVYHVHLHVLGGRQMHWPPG

Structure (SMILES): CSCCOP(=O)(NCCc1c[nH]c2ccccc12)OC[C@H]1O[C@@H](n2c[n+](CCOc3ccc(Cl)cc3)c3c(=O)[nH]c(N)nc32)[C@H](O)[C@@H]1O (stereo not given in full)
- Drug metabolism (Z-138 [1]): 37.3 pmol
- inhibition [2]: Active
- Activity [3]: Toxic
- inhibition [4]: inactive
- inhibition [5]: Active
- Activity (Z-138 [6]): 100%
- AUC(0-t) at 8 h [7]: 23.3 ng·h/mL
- Drug metabolism [8]: 272 pmol
- inhibition [9]: Dose-dependent effect
- inhibition [10]: Dose-dependent effect
- inhibition [11]: Active
- Drug metabolism (Plasma): Metabolite_Notdetected
- inhibition [12]: inactive
- inhibition [13]: Active
- AUC(0-t) at 8 h [14]: 28.3 ng·h/mL
- fold change (FC) [15]: 520
- half-life [16]: 1.32 h
- Cmax [17]: 5 ng/mL
- inhibition [18]: Active
- inhibition [19]: Active
- CL (Rattus norvegicus): 1800 mL/min/kg
- inhibition [20]: Active
- bioavailability [21]: 23%
- Activity (Mino): Active
- pIC50 (Granta-519): < 3.70
